# Screens: PubChem BioAssay, several laboratories
# Only some compounds are listed: those with a hit (about 1.3% of all), similar ones and a draw of the others.
# Furin inh: human furin inhibition; inhibition, % at 20 µM or 30 µM; AID 463115; purified furin, fluorogenic substrate cleavage; P09958; 220,000 tested, 0.061% active; in the data active = inhibition above about 25%
# NR2E3 ag-1: human photoreceptor-specific nuclear receptor agonism | CHO-S Gal4-NCOR/VP16-NR2E3 two-hybrid, luciferase | Q9Y5X4 | inhibition of corepressor binding, % at 3.98 µM | 360,000 tested, 0.35% active;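 active = inhibition above the mean of all tested compounds plus 3 SD, cut at about 70% in these data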;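 note: 0% = DMSO with NR2E3 transfected cells and 100% = cells lacking NR2E3 construct; higher means lower luciferase signal from less NR2E3 corepressor binding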
# NR2E3 ag-2: agonists of human nuclear receptor NR2E3 | inhibition of corepressor binding, % at 4.78 µM | 320,000 tested, 0.12% active | Q9Y5X4 | GST-NR2E3/biotin-RetCOR TR-FRET, 1536-well;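 active = percent inhibition above the cutoff of mean plus 3 SD of all tested compounds, set per screening campaign, cut at about 20% in these data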;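 note: 0% = DMSO wells and 100% = biotin wells as full block of FRET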
#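 Material: NR2E3–RetCOR corepressor complex / Amount: 1.35 nM GST-NR2E3 / Medium: Tris pH 7.5 / Compound: single nominal compound dose of 4.8 µM / Incubation: 5 h at 4 °C / Technique: TR-FRET, Eu(K)-anti-GST donor, streptavidin-D2 acceptor, ex 340, em 617/671 nm / Read-out basis: percent loss of FRET ratio relative to control wells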
# JMJD2C inh: inhibitors of human GASC-1 (JMJD2C) demethylase; Q9H3R0; GST-JMJD2C(1-420) H3K9me3 demethylation, DELFIA europium; inhibition, % at 2.35 µM; 330,000 tested, 0.069% active; AID 2099;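 active = more than half of a compound's replicate wells show inhibition beyond 50%, single wells judged on their own value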;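 note: signal counts dimethyl H3K9 product captured on neutravidin plate; 0% = median of DMSO wells and 100% = 0.3 times that DMSO median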
# Target sequence (Q9H3R0 1-420 limits assumed): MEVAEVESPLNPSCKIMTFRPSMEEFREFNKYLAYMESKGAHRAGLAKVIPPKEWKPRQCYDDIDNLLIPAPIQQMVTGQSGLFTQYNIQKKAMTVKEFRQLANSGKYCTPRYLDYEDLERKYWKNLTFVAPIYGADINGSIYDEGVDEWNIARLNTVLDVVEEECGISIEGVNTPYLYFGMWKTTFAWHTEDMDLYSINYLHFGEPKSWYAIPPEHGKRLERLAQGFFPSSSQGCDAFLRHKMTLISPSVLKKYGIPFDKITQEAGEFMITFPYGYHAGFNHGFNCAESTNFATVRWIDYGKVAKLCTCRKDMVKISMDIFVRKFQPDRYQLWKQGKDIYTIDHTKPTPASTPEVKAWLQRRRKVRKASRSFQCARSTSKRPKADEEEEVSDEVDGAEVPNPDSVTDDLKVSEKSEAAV
# EP2 antag: blocks the human prostaglandin E2 receptor EP2; AID 1422; 260,000 tested, 0.52% active; inhibition, % at 25 µM; C6 glioma cells expressing human EP2, cAMP TR-FRET; cells stimulated with saturating PGE2; P43116;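 active = percent inhibition above 40 after rounding to a whole number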;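 note: rat C6 glioma host cells with rolipram phosphodiesterase inhibitor present; the protocol text gives 20 µM as final concentration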
# EP2 modulator: modulates human prostaglandin E2 receptor EP2 signaling; P43116; EP2-expressing cells, cAMP HTRF FRET, PGE2 co-stimulation; induction, % at 25 µM; 260,000 tested, 0.83% active;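 active = compounds whose cAMP rise, as percent of the full-agonist control response, exceeds 60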;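 note: rat C6 glioma line stably carrying human EP2 under a CMV promoter; the protocol text gives 20 µM as final concentration; 100% = response of wells given 1 µM PGE2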
# NR2E3 ag confirm: NR2E3 agonism confirmed in two-hybrid assay | shares compounds with NR2E3 ag-1 | CHO-S mammalian two-hybrid NR2E3-NCOR, luciferase luminescence | 2,300 tested, 51% active | inhibition, % at 3.98 µM;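 active = average inhibition above a cutoff equal to the mean inhibition of all tested compounds plus one SD, cut at about 70% in these data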;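 note: 0% = DMSO in NR2E3 cells and 100% = DMSO in cells lacking NR2E3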
# GAL4-VP16 luc: GAL4-VP16 reporter inhibition in NR2E3 agonist counterscreen | shares compounds with NR2E3 ag-1 | CHO-S GAL4-VP16 luciferase reporter, luminescence | inhibition, % at 3.98 µM | 2,300 tested, 29% active | AID 624379;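 active = mean inhibition above a cutoff equal to the average over all tested compounds plus one standard deviation, cut at about 70% in these data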;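 note: luciferase from a UAS reporter driven by GAL4-VP16 transactivation; 0% = DMSO with VP16-transfected cells and 100% = DMSO with cells lacking VP16; higher means less reporter light so more repression of VP16 activity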
# * = called active by the depositor; . = no result shown.
SMILES,Furin inh,NR2E3 ag-1,NR2E3 ag-2,JMJD2C inh,EP2 antag,EP2 modulator,NR2E3 ag confirm,GAL4-VP16 luc
CC1CCC/C=C/C2CC(O)CC2C(O)/C=C/C(=O)O1 (centres undefined),-19,83*,2,58,.,17,99*,56
CCC1CN2CCc3cc(OC)c(OC)cc3C2CC1CC1NCCc2c1[nH]c1ccc(O)cc21 (centres undefined),.,102*,.,.,.,.,99*,99*
CC(=O)O[C@H]1C[C@@H]2OC3C=C(C)CCC3(C)[C@@]1(C)[C@@]21CO1 (some centres undefined),.,101*,.,.,.,.,98*,97*
CCn1ncc(CN2C3CCC2CC(O)(c2ccccc2F)C3)c1C (centres undefined),.,.,.,.,9,-22,.,.
Cc1nc2cc(OC(=O)N(C)Cc3cccc(-c4ccncc4)c3)ccc2s1,.,67,.,.,.,.,62,54
O=C(O)c1ccc([N+](=O)[O-])c([N+](=O)[O-])c1,.,-21,.,.,.,.,.,.
COc1cccc(CN2CCN(C(=O)Cc3ccccn3)[C@@H](C)C2)c1,.,.,.,.,.,-62,.,.
COc1ccc(CC(=O)N2CCN(Cc3ccco3)C[C@H]2C)cc1OC,.,.,.,.,.,-47,.,.
CCc1[nH]c2ccc(C(=O)N3CCC(C(C)=O)(c4ccccc4)CC3)cc2c1C,.,.,.,.,5,-58,.,.
CC(=O)OC1CC2OC3C=C(C)CCC3(C)C1(C)C21CO1 (centres undefined),.,102*,.,.,.,.,100*,98*
COC(=O)C1=C(c2ccc(-c3ccccc3)c(F)c2)C[C@@H]2CC[C@H]1N2C(=O)N1CCCCC1,.,37,2,4,.,.,.,.
Oc1c(Br)c(Br)c(Br)c(Br)c1Br,.,101*,1,6,.,.,99*,88*
CN(C)CCN(Cc1ccccc1F)C(=O)Cc1cn2ccsc2n1,.,.,.,.,5,4,.,.
COc1ccc(C)cc1CN1C2CCC1CC(O)(c1ccccc1F)C2 (centres undefined),.,.,.,.,4,5,.,.
CC1CCOC(=O)C=CC=CC(=O)OC2CC3OC4C5OC5(C)C(O)CC4(COC(=O)C1O)C2(C)C31CO1 (centres undefined),.,102*,.,.,.,.,99*,99*
CCCSc1ncc(CN2C3CCC2CC(O)(c2ccc(F)cc2)C3)cn1 (centres undefined),.,.,.,.,10,-40,.,.
COc1cccc(CN2CCN(C(=O)Cc3n[nH]c(=O)c4ccccc34)[C@@H](C)C2)c1,.,.,.,.,.,4,.,.
C=Cn1ncc(CN(CCc2ccccc2)Cc2cccs2)c1C,.,.,.,.,3,60,.,.
CN(Cc1cccc(-c2ccncc2)c1)C(=O)Oc1ccccc1Cl,.,88*,.,.,.,.,73*,77*
CN(Cc1cccc(-c2ccncc2)c1)C(=O)Oc1ccccc1Cc1ccccc1,.,81*,.,.,.,.,80*,79*
COC(=O)C1=C(c2ccc(-c3ccccc3)c(F)c2)C[C@@H]2CC[C@H]1N2C(=O)N1CCCC1,.,71*,2,0,.,.,54,56
c1ccc(-c2ccc(CN3Cc4ccccc4-n4nncc4C3)cc2)cc1,.,59,.,.,.,.,83*,60
C[C@H]1CCC[C@@H](O)CCC/C=C/c2cc(O)cc(O)c2C(=O)O1,-29,25,3,0,12,-10,.,.
O=C(c1ncoc1-c1ccc(F)cc1)N1CC2CC(C1)c1cccc(=O)n1C2 (centres undefined),.,.,.,.,4,-17,.,.
COc1cc2cc(C(=O)N3CC(COS(C)(=O)=O)c4ccc(O)cc43)[nH]c2c(OC)c1OC (centres undefined),.,73*,.,.,.,.,100*,94*
SMILES,Furin inh,NR2E3 ag-1,NR2E3 ag-2,JMJD2C inh,EP2 antag,EP2 modulator,NR2E3 ag confirm,GAL4-VP16 luc
CC(O)C1C=CC=CC(=O)OC2CC3OC4C5OC5(C)C(O)CC4(COC(=O)C(O)C(C)CCO1)C2(C)C31CO1 (centres undefined),.,92*,.,.,.,.,94*,66
CC(C)(O)/C=C/C(=O)C(C)(O)C1C(O)CC2(C)C3CC=C4C(C=C(O)C(=O)C4(C)C)C3(C)C(=O)CC12C (centres undefined),.,79*,.,.,.,.,47,57
Oc1c(Br)cc(Br)cc1Br,.,7,1,10,.,.,.,.
N=c1c(C(N)=O)cc(Cl)cn1Cc1ccccc1,.,.,.,.,9,5,.,.
CC1=CC2OC3CC4OC(=O)C=CC=CC(C(C)O)OCC(O)C5(C)OC5C(=O)OCC2(CC1O)C4(C)C31CO1 (centres undefined),.,102*,.,.,.,.,98*,98*
CC1CCC(NC(=O)CN2C3CCC2CC(O)(c2ccco2)C3)CC1 (centres undefined),.,.,.,.,.,-32,.,.
Cc1[nH]c2ccc(F)cc2c1CC(=O)N(CCN(C)C)Cc1ccc(F)cc1,.,.,.,.,6,-88,.,.
CCOC(=O)[C@]12Cc3cc(Cl)ccc3[C@H]1N(C1CCCCC1)C(=O)c1cc(OC)ccc12,.,100*,.,.,.,.,99*,78*
CCN1/C(=C/C=C/C2=[N+](CC)c3ccccc3C2(C)C)C(C)(C)c2ccccc21,.,104*,.,.,.,.,98*,94*
Cc1ccc2nc3c(cc2c1)CC1(C(=O)N(C)C(=O)N(C)C1=O)C1COCCN31 (centres undefined),-66,-10,0,14,3,1,.,.
